Calls of active or inactive are those of the source. No cut-off for these calls is given here.
What was measured:
[1] = Solubility of the compound in water; assay type: physicochemical; details: buffer
[2] = Cytotoxicity against human 518A2 cells after 96 hrs by SRB assay; assay type: functional, cell-based
Outline: (§1)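 Cells exposed to test compounds for 96 h, then viable cells measured by sulforhodamine B staining as a percentage of untreated controls. IC50 read from dose-response curves, averaged over at least three independent experiments. Compounds tested free and also encapsulated in soybean-lecithin liposomes extruded through a 100 nm polycarbonate membrane (hydrodynamic diameter 70-120 nm, Z-average 105 nm, encapsulation >96% by HPLC).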

[3] = test system: A-431; assay: Cytotoxicity against human A431 cells after 96 hrs by SRB assay; assay type: functional, cell-based; outline: as §1
[4] = Cytotoxicity against human A253 cells after 96 hrs by SRB assay; assay type: functional, cell-based; outline: as §1
[5] = test system: FaDu; assay: Cytotoxicity against human FADU cells after 96 hrs by SRB assay; assay type: functional, cell-based; outline: as §1
[6] = test system: A549; assay: Cytotoxicity against human A549 cells after 96 hrs by SRB assay; assay type: functional, cell-based; outline: as §1
[7] = test system: A2780; assay: Cytotoxicity against human A2780 cells after 96 hrs by SRB assay; assay type: functional, cell-based; outline: as §1
[8] = test system: DLD-1; assay: Cytotoxicity against human DLD1 cells after 96 hrs by SRB assay; assay type: functional, cell-based; outline: as §1
[9] = test system: HCT-8; assay: Cytotoxicity against human HCT8 cells after 96 hrs by SRB assay; assay type: functional, cell-based; outline: as §1
[10] = test system: HCT-116; assay: Cytotoxicity against human HCT116 cells after 96 hrs by SRB assay; assay type: functional, cell-based; outline: as §1
[11] = test system: HT-29; assay: Cytotoxicity against human HT-29 cells after 96 hrs by SRB assay; assay type: functional, cell-based; outline: as §1
[12] = test system: SW480; assay: Cytotoxicity against human SW480 cells after 96 hrs by SRB assay; assay type: functional, cell-based; outline: as §1
[13] = test system: 8505C; assay: Cytotoxicity against human 8505C cells after 96 hrs by SRB assay; assay type: functional, cell-based; outline: as §1
[14] = test system: SW-1736; assay: Cytotoxicity against human SW1736 cells after 96 hrs by SRB assay; assay type: functional, cell-based; outline: as §1
[15] = test system: MCF7; assay: Cytotoxicity against human MCF7 cells after 96 hrs by SRB assay; assay type: functional, cell-based; outline: as §1
[16] = Cytotoxicity against human Lipo cells after 96 hrs by SRB assay; assay type: functional, cell-based; outline: as §1
[17] = test system: NIH3T3; assay: Cytotoxicity against mouse NIH/3T3 cells after 96 hrs by SRB assay; assay type: cell-based; details: NIH3T3, 96 h; outline: as §1
[18] = test system: SW480; assay: Induction of apoptosis in human SW480 cells assessed as DNA laddering at 6 uM after 24 hrs; assay type: functional, cell-based
[19] = test system: A549; assay: Induction of apoptosis in human A549 cells at 0.8 uM by acridine orange/ethidium bromide staining; assay type: functional, cell-based
[20] = Chemical stability of the compound; assay type: physicochemical
[21] = test system: SW480; assay: Induction of apoptosis in human SW480 cells assessed as DNA laddering at IC90 concentration after 24 hrs
[22] = Homo sapiens, 518A2, 96 h, read-out: IC50
[23] = Homo sapiens, A-431, 96 h, read-out: IC50
[24] = Homo sapiens, A253, 96 h, read-out: IC50
[25] = Homo sapiens, FaDu, 96 h, read-out: IC50
[26] = Homo sapiens, A549, 96 h, read-out: IC50
[27] = Homo sapiens, A2780, 96 h, read-out: IC50
[28] = Homo sapiens, DLD-1, 96 h, read-out: IC50
[29] = Homo sapiens, HCT-8, 96 h, read-out: IC50
[30] = Homo sapiens, HCT-116, 96 h, read-out: IC50
[31] = Homo sapiens, HT-29, 96 h, read-out: IC50
[32] = Homo sapiens, SW480, 96 h, read-out: IC50
[33] = Homo sapiens, 8505C, 96 h, read-out: IC50
[34] = Homo sapiens, SW-1736, 96 h, read-out: IC50
[35] = Homo sapiens, MCF7, 96 h, read-out: IC50
[36] = Homo sapiens, Lipo, 96 h, read-out: IC50

SMILES	solubility [1]	IC50 [2, 22] [µM]	IC50 [3, 23] [nM]	IC50 [4, 24] [nM]	IC50 [5, 25] [µM]	IC50 [6, 26] [nM]	IC50 [7, 27] [nM]	IC50 [8, 28] [µM]	IC50 [9, 29] [µM]	IC50 [10, 30] [nM]	IC50 [11, 31] [nM]	IC50 [12, 32] [nM]	IC50 [13, 33] [µM]	IC50 [14, 34] [nM]	IC50 [15, 35] [nM]	IC50 [16, 36] [nM]	IC50 [17] [µM]	other results
C=C(C)[C@@H]1CC[C@]2(C=O)CC[C@]3(C)[C@H](CC[C@@H]4[C@@]5(C)CCC(=O)C(C)(C)[C@@H]5CC[C@]43C)[C@@H]12 [BETULONAL]	Insoluble	–	–	–	–	–	–	–	–	–	–	–	–	–	–	–	–	–
C=C(C)[C@@H]1CC[C@]2(C(=O)OC)CC[C@]3(C)[C@H](CC[C@@H]4[C@@]5(C)CCC(=O)C(C)(C)[C@@H]5CC[C@]43C)[C@@H]12 [METHYL BETULONATE]	Insoluble	–	–	–	–	–	–	–	–	–	–	–	–	–	–	–	–	–
C=C1C[C@]2(C)[C@H]3CC[C@@H]4[C@H]5[C@H](C(=C)C)CC[C@]5(C=O)CC[C@@]4(C)[C@]3(C)CC[C@H]2C(C)(C)C1=O	Insoluble	3.8	3000	1000	5.1	1800	1300	3.7	7.1	3200	7100	2700	1.3	2100	2100	2700	4.7	–
C=C(C)[C@@H]1CC[C@]2(C(=O)OC)CC[C@]3(C)[C@H](CC[C@@H]4[C@@]5(C)C[C@@H](CN(C)C)C(=O)C(C)(C)[C@@H]5CC[C@]43C)[C@@H]12	Insoluble	–	–	–	–	–	–	–	–	–	–	–	–	–	–	–	–	Stability [20]: Unstable
C=C(C)[C@@H]1CC[C@]2(C(=O)OC)CC[C@]3(C)[C@H](CC[C@@H]4[C@@]5(C)C[C@@H](CC[N+](=O)[O-])C(=O)C(C)(C)[C@@H]5CC[C@]43C)[C@@H]12	Insoluble	–	–	–	–	–	–	–	–	–	–	–	–	–	–	–	–	–
C=C1C[C@]2(C)[C@H]3CC[C@@H]4[C@H]5[C@H](C(=C)C)CC[C@]5(C(=O)OC)CC[C@@]4(C)[C@]3(C)CC[C@H]2C(C)(C)C1=O	Insoluble	4.2	4900	4000	7.7	5100	5100	6.4	9	4500	5900	4500	5	4900	4400	4600	4.9	Activity [18]: Active; Activity [19]: Active
C=C(C)[C@@H]1CC[C@]2(C(=O)O)CC[C@]3(C)[C@H](CC[C@@H]4[C@@]5(C)CCC(=O)C(C)(C)[C@@H]5CC[C@]43C)[C@@H]12 [BETUNOLIC ACID]	Insoluble	–	–	–	–	–	–	–	–	–	–	–	–	–	–	–	–	–
C=C(C)[C@@H]1CC[C@]2(CO)CC[C@]3(C)[C@H](CC[C@@H]4[C@@]5(C)CC[C@H](O)C(C)(C)[C@@H]5CC[C@]43C)[C@@H]12 [BETULIN]	Insoluble	–	–	–	–	–	–	–	–	–	–	–	–	–	–	–	–	–

More lines, main results first:

solubility [1]	SMILES	IC50 [2, 22] [µM]	IC50 [3, 23] [nM]	IC50 [4, 24] [nM]	IC50 [5, 25] [µM]	IC50 [6, 26] [nM]	IC50 [7, 27] [nM]	IC50 [8, 28] [µM]	IC50 [9, 29] [µM]	IC50 [10, 30] [nM]	IC50 [11, 31] [nM]	IC50 [12, 32] [nM]	IC50 [13, 33] [µM]	IC50 [14, 34] [nM]	IC50 [15, 35] [nM]	IC50 [16, 36] [nM]	IC50 [17] [µM]	other results
Insoluble	C=C(C)[C@@H]1CC[C@]2(C(=O)OC)CC[C@]3(C)[C@H](CC[C@@H]4[C@@]5(C)C[C@@H](CSCCO)C(=O)C(C)(C)[C@@H]5CC[C@]43C)[C@@H]12	1.5	1700	1500	2.5	2100	1600	2.5	2.5	1900	1400	1500	2.3	2100	1500	1800	2.1	Activity [18]: Active; Activity [19]: Active
Insoluble	C=C1C[C@]2(C)[C@H]3CC[C@@H]4[C@H]5[C@H](C(=C)C)CC[C@]5(C(=O)N5CCSCC5)CC[C@@]4(C)[C@]3(C)CC[C@H]2C(C)(C)C1=O	1.5	1400	1400	1.6	1500	1000	1.5	1.5	1300	1600	1500	1.5	1500	1400	1500	1.9	–
Insoluble	C=C(C)[C@@H]1CC[C@]2(C(=O)OC)CC[C@]3(C)[C@H](CC[C@@H]4[C@@]5(C)C[C@@]6(CCN=N6)C(=O)C(C)(C)[C@@H]5CC[C@]43C)[C@@H]12	–	–	–	–	–	–	–	–	–	–	–	–	–	–	–	–	IC50 ([2]; 518a2): > 30 µM; IC50 ([3]; a-431): > 30000 nM; IC50 ([4]; a253): > 30000 nM; IC50 ([5]; fadu): > 30 µM; IC50 ([6]; a549): > 30000 nM; IC50 ([7]; a2780): > 30000 nM; IC50 ([8]; dld-1): > 30 µM; IC50 ([9]; hct-8): > 30 µmol; IC50 ([10]; hct-116): > 30 µmol; IC50 ([11]; ht-29): > 30 µmol; IC50 ([12]; sw480): > 30 µmol; IC50 ([13]; 8505c): > 30 µM; IC50 ([14]; sw-1736): > 30 µmol; IC50 ([15]; mcf7): > 30 µmol; IC50 ([16]; lipo): > 30 µmol
Insoluble	C=C(C)[C@@H]1CC[C@]2(C(=O)OC)CC[C@]3(C)[C@H](CC[C@@H]4[C@@]5(C)C[C@@H](CS(=O)(=O)CCO)C(=O)C(C)(C)[C@@H]5CC[C@]43C)[C@@H]12	2.6	2800	2500	3.8	3300	2600	4.4	4	2800	2500	2600	3.4	3300	2600	2700	3.2	–
Insoluble	C=C1C[C@]2(C)[C@H]3CC[C@@H]4[C@H]5[C@H](C(=C)C)CC[C@]5(C(=O)O)CC[C@@]4(C)[C@]3(C)CC[C@H]2C(C)(C)C1=O	0.5	200	400	0.5	600	600	0.4	0.2	200	400	400	0.6	400	300	600	0.8	Activity [19]: Active; Activity [21]: Active
Insoluble	C=C/C=C1/C[C@]2(C)[C@H]3CC[C@@H]4[C@H]5[C@H](C(=C)C)CC[C@]5(C(=O)OC)CC[C@@]4(C)[C@]3(C)CC[C@H]2C(C)(C)C1=O	11.5	13000	10400	17	13000	11200	14.2	14	14600	10900	10500	11.3	15000	11200	11600	13.1	–
Insoluble	C=C(C)[C@@H]1CC[C@]2(C(=O)OC)CC[C@]3(C)[C@H](CC[C@@H]4[C@@]5(C)C/C(=C\C)C(=O)C(C)(C)[C@@H]5CC[C@]43C)[C@@H]12	> 30	26400	21600	22.4	> 30000	16100	> 30	17.2	24000	> 30000	16000	26.4	21900	27200	27800	29.1	–

— ChEMBL document CHEMBL2034930, “Alkylidene branched lupane derivatives: synthesis and antitumor activity” (Eur J Med Chem, 2012)
